{"source": "ChEMBL document CHEMBL1143425", "about": "“Paradoxical growth effect of caspofungin observed on biofilms and planktonic cells of five different Candida species” (2007)", "key": {"Candida albicans [1]": {"tested_on": "Candida albicans", "assay": "Antimicrobial activity against Candida albicans BR-A7 grown as planktonic cell assessed as paradoxical growth after 48 hrs by XTT reduction assay", "assay_type": "functional, organism-based", "in_short": "(§1)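 Planktonic cells were tested by CLSI M27-A2 broth microdilution with caspofungin in water, incubated 48 h. XTT-menadione was added to each well, plates were held 1 h at 35°C in the dark and centrifuged, and supernatant absorbance was read at 490 nm. MIC was defined as 50% decrease in metabolic activity versus drug-free control. PG was defined as ≥20% of control activity at concentrations above MIC.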"}, "Candida parapsilosis [2]": {"tested_on": "Candida parapsilosis", "assay": "Antimicrobial activity against Candida parapsilosis BR-A29 grown as biofilm assessed as concentration producing paradoxical growth after 48 hrs by XTT reduction assay", "assay_type": "functional", "in_short": "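Clinical isolates were grown overnight (18 h, 35°C, 120 rpm) in RPMI 1640 with MOPS, pH 7.0, then washed and set to ~1 × 10^7 cells/ml. Cells attached for 1.5 h at 37°C, 75 rpm, then biofilms grew 24 h. Caspofungin was given as doubling dilutions of 2–1,024 μg/ml for 48 h at 35°C, 75 rpm. Read-out was XTT-menadione in PBS, 1 h at 35°C in the dark, A490, cell-free blank subtracted. MIC was a 50% drop in activity versus drug-free; PG was >50% of control above MIC. Run in duplicate.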"}, "Candida orthopsilosis [3]": {"tested_on": "Candida orthopsilosis", "assay": "Antimicrobial activity against Candida orthopsilosis BR-A33 grown as planktonic cell assessed as paradoxical growth after 48 hrs by XTT reduction assay", "assay_type": "functional, organism-based", "in_short": "as §1"}, "Candida metapsilosis [4]": {"tested_on": "Candida metapsilosis", "assay": "Antimicrobial activity against Candida metapsilosis BR-A40 grown as biofilm assessed as concentration producing paradoxical growth after 48 hrs by XTT reduction assay", "assay_type": "functional", "in_short": "(§2)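 Sabouraud-grown cells were shaken overnight (18 h, 120 rpm, 35°C) in RPMI 1640 with MOPS at pH 7.0, then washed and set at ~1 × 10^7 cells/ml. Attachment lasted 1.5 h at 37°C, and growth ran 24 h before challenge. Caspofungin was added in RPMI at 2–1,024 μg/ml (10 doublings) for 48 h at 35°C with shaking. XTT-menadione was read at 490 nm after 1 h at 35°C in the dark, with blank wells subtracted. MIC was taken as 50% reduction versus drug-free wells, and PG as >50% of control above MIC. Assays were run in duplicate.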"}, "Candida orthopsilosis [5]": {"tested_on": "Candida orthopsilosis", "assay": "Antimicrobial activity against Candida orthopsilosis BR-A33 grown as biofilm assessed as concentration producing paradoxical growth after 48 hrs by XTT reduction assay", "assay_type": "functional", "in_short": "as §2"}, "Candida metapsilosis [6]": {"tested_on": "Candida metapsilosis", "assay": "Effect on morphology in Candida metapsilosis grown as biofilm assessed as inhibition of hyphae and pseudohyphae at 16 ug/ml after 48 hrs", "assay_type": "functional, organism-based", "in_short": "(§3)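 Biofilms formed in RPMI 1640 wells were exposed to caspofungin for 48 h and compared with drug-free control wells. Wells were examined in the plate under an inverted light microscope at ×200 and photographed.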"}, "Candida albicans [7]": {"tested_on": "Candida albicans", "assay": "Antimicrobial activity against Candida albicans BR-A7 grown as planktonic cell after 48 hrs by XTT reduction assay", "assay_type": "functional", "in_short": "(§4)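 Planktonic broth microdilution followed CLSI M27-A2, with caspofungin dissolved in water. After 48 h, XTT-menadione was added to the wells and plates were kept 1 h at 35°C in the dark. Plates were then centrifuged and supernatant A490 was read. MIC was the lowest concentration giving a 50% decrease in metabolic activity versus drug-free control. Paradoxical growth was defined as ≥20% of control activity above the MIC.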"}, "Candida metapsilosis [8]": {"tested_on": "Candida metapsilosis", "assay": "Antimicrobial activity against Candida metapsilosis BR-A43 grown as planktonic cell assessed as paradoxical growth after 48 hrs by XTT reduction assay", "assay_type": "functional, organism-based", "in_short": "as §1"}, "Candida tropicalis [9]": {"tested_on": "Candida tropicalis", "assay": "Effect on morphology in Candida tropicalis grown as planktonic cells assessed as inhibition of hyphae and pseudohyphae at 8 ug/ml after 48 hrs", "assay_type": "functional, organism-based", "in_short": "(§5)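 Clinical isolates were tested by CLSI M27-A2 broth microdilution with caspofungin dissolved in sterile water. After 48 h incubation, cells were taken from drug-containing and drug-free control wells. They were examined by light microscopy at ×400 for hyphae or pseudohyphae, rounding or clumping, and enlarged globose cells.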"}, "Candida metapsilosis [10]": {"tested_on": "Candida metapsilosis", "assay": "Antimicrobial activity against Candida metapsilosis BR-A42 grown as biofilm assessed as concentration producing paradoxical growth after 48 hrs by XTT reduction assay", "assay_type": "functional", "in_short": "as §2"}, "Candida metapsilosis [11]": {"tested_on": "Candida metapsilosis", "assay": "Antimicrobial activity against Candida metapsilosis BR-A42 grown as planktonic cell after 48 hrs by XTT reduction assay", "assay_type": "functional", "conditions": "Lodderomyces metapsilosis", "in_short": "as §1"}, "Candida parapsilosis [12]": {"tested_on": "Candida parapsilosis", "assay": "Effect on morphology in Candida parapsilosis grown as planktonic cells assessed as rounding and clumping at 16 ug/ml after 48 hrs", "assay_type": "functional, organism-based", "in_short": "as §5"}, "Candida parapsilosis [13]": {"tested_on": "Candida parapsilosis", "assay": "Antimicrobial activity against Candida parapsilosis BR-A25 grown as biofilm after 48 hrs by XTT reduction assay", "assay_type": "functional", "conditions": "Lodderomyces parapsilosis", "in_short": "(§6)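 Isolates were grown on Sabouraud agar (30°C, 24 h), then overnight in RPMI 1640 with MOPS, pH 7.0, at 35°C with shaking. Cells were washed and set to ~1 × 10^7 cells/ml, attached 1.5 h at 37°C, and grown 24 h. Biofilms were then exposed to caspofungin in 10 twofold dilutions (2–1,024 μg/ml) for 48 h at 35°C with shaking. Read-out was XTT-menadione, 1 h, 35°C, dark, A490, cell-free blank subtracted. MIC was the 50% drop in activity versus drug-free control. Tested in duplicate.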"}, "Candida tropicalis [14]": {"tested_on": "Candida tropicalis", "assay": "Antimicrobial activity against Candida tropicalis BR-A20 grown as planktonic cell assessed as paradoxical growth after 48 hrs by XTT reduction assay", "assay_type": "functional, organism-based", "in_short": "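Planktonic broth microdilution followed CLSI M27-A2, with caspofungin dissolved in water. After 48 h, XTT-menadione was added to each well and plates were incubated 1 h at 35°C in the dark. Cells were pelleted by centrifugation and the supernatant was read at 490 nm. MIC was the lowest concentration giving a 50% drop in metabolic activity versus the drug-free control. PG was ≥20% of drug-free activity above the MIC.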"}, "Candida orthopsilosis [15]": {"tested_on": "Candida orthopsilosis", "assay": "Effect on morphology in Candida orthopsilosis grown as biofilm assessed as inhibition of hyphae and pseudohyphae at 32 ug/ml after 48 hrs", "assay_type": "functional, organism-based", "in_short": "as §3"}, "Candida orthopsilosis [16]": {"tested_on": "Candida orthopsilosis", "assay": "Antimicrobial activity against Candida orthopsilosis BR-A36 grown as planktonic cell after 48 hrs by XTT reduction assay", "assay_type": "functional", "conditions": "Lodderomyces orthopsilosis", "in_short": "as §1"}, "Candida orthopsilosis [17]": {"tested_on": "Candida orthopsilosis", "assay": "Antimicrobial activity against Candida orthopsilosis BR-A32 grown as biofilm after 48 hrs by XTT reduction assay", "assay_type": "functional", "conditions": "Lodderomyces orthopsilosis", "in_short": "as §6"}, "Candida parapsilosis [18]": {"tested_on": "Candida parapsilosis", "assay": "Effect on morphology in Candida parapsilosis grown as biofilm assessed as rounding and clumping at 128 ug/ml after 48 hrs", "assay_type": "functional, organism-based", "in_short": "as §3"}, "Candida albicans [19]": {"tested_on": "Candida albicans", "assay": "Antimicrobial activity against Candida albicans BR-A2 grown as biofilm after 48 hrs by XTT reduction assay", "assay_type": "functional", "in_short": "as §6"}, "Candida orthopsilosis [20]": {"tested_on": "Candida orthopsilosis", "assay": "Antimicrobial activity against Candida orthopsilosis BR-A37 grown as planktonic cell after 48 hrs by XTT reduction assay", "assay_type": "functional", "conditions": "Lodderomyces orthopsilosis", "in_short": "as §4"}, "Candida orthopsilosis [21]": {"tested_on": "Candida orthopsilosis", "assay": "Antimicrobial activity against Candida orthopsilosis BR-A38 grown as biofilm assessed as paradoxical growth after 48 hrs by XTT reduction assay", "assay_type": "functional, organism-based", "in_short": "as §2"}, "Candida orthopsilosis [22]": {"tested_on": "Candida orthopsilosis", "assay": "Antimicrobial activity against Candida orthopsilosis BR-A34 grown as planktonic cell after 48 hrs by XTT reduction assay", "assay_type": "functional", "conditions": "Lodderomyces orthopsilosis", "in_short": "as §1"}, "Candida orthopsilosis [23]": {"tested_on": "Candida orthopsilosis", "assay": "Antimicrobial activity against Candida orthopsilosis BR-A36 grown as planktonic cell assessed as paradoxical growth after 48 hrs by XTT reduction assay", "assay_type": "functional, organism-based", "in_short": "as §1"}, "Candida orthopsilosis [24]": {"tested_on": "Candida orthopsilosis", "assay": "Antimicrobial activity against Candida orthopsilosis BR-A38 grown as biofilm after 48 hrs by XTT reduction assay", "assay_type": "functional", "conditions": "Lodderomyces orthopsilosis", "in_short": "as §2"}, "Candida parapsilosis [25]": {"tested_on": "Candida parapsilosis", "assay": "Effect on morphology in Candida parapsilosis grown as planktonic cells assessed as inhibition of hyphae and pseudohyphae at 16 ug/ml after 48 hrs", "assay_type": "functional, organism-based", "in_short": "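Cells were taken from caspofungin-containing and drug-free wells of the planktonic broth microdilution test after 48 h. They were examined by light microscopy at ×400.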"}}, "note": "Activity calls are given as the source filed them.", "data": [{"smiles": "CC[C@H](C)C[C@H](C)CCCCCCCCC(=O)N[C@H]1C[C@@H](O)[C@@H](NCCN)NC(=O)[C@@H]2[C@@H](O)CCN2C(=O)[C@H]([C@H](O)CCN)NC(=O)[C@H]([C@H](O)[C@@H](O)c2ccc(O)cc2)NC(=O)[C@@H]2C[C@@H](O)CN2C(=O)[C@H]([C@@H](C)O)NC1=O", "note": "[CASPOFUNGIN]", "values": [{"measurement": "Activity", "setting": "Candida albicans [1]", "result": "Active"}, {"measurement": "Activity", "setting": "Candida parapsilosis [2]", "result": 16, "unit": "µg/mL"}, {"measurement": "Activity", "setting": "Candida orthopsilosis [3]", "result": "inactive"}, {"measurement": "Activity", "setting": "Candida metapsilosis [4]", "result": 16, "unit": "µg/mL"}, {"measurement": "Activity", "setting": "Candida orthopsilosis [5]", "result": 32, "unit": "µg/mL"}, {"measurement": "Activity", "setting": "Candida metapsilosis [6]", "result": "Active"}, {"measurement": "MIC", "setting": "Candida albicans [7]", "result": 0.5, "unit": "µg/mL"}, {"measurement": "Activity", "setting": "Candida metapsilosis [8]", "result": "inactive"}, {"measurement": "Activity", "setting": "Candida tropicalis [9]", "result": "Active"}, {"measurement": "Activity", "setting": "Candida metapsilosis [10]", "result": 32, "unit": "µg/mL"}, {"measurement": "MIC", "setting": "Candida metapsilosis [11]", "result": 1, "unit": "µg/mL"}, {"measurement": "Activity", "setting": "Candida parapsilosis [12]", "result": "Active"}, {"measurement": "MIC", "setting": "Candida parapsilosis [13]", "result": 2, "unit": "µg/mL"}, {"measurement": "Activity", "setting": "Candida tropicalis [14]", "result": "Active"}, {"measurement": "Activity", "setting": "Candida orthopsilosis [15]", "result": "Active"}, {"measurement": "MIC", "setting": "Candida orthopsilosis [16]", "result": 1, "unit": "µg/mL"}, {"measurement": "MIC", "setting": "Candida orthopsilosis [17]", "result": 2, "unit": "µg/mL"}, {"measurement": "Activity", "setting": "Candida parapsilosis [18]", "result": "Active"}, {"measurement": "MIC", "setting": "Candida albicans [19]", "result": 2, "unit": "µg/mL"}, {"measurement": "MIC", "setting": "Candida orthopsilosis [20]", "result": 2, "unit": "µg/mL"}, {"measurement": "Activity", "setting": "Candida orthopsilosis [21]", "result": "Active"}, {"measurement": "MIC", "setting": "Candida orthopsilosis [22]", "result": 1, "unit": "µg/mL"}, {"measurement": "Activity", "setting": "Candida orthopsilosis [23]", "result": "inactive"}, {"measurement": "MIC", "setting": "Candida orthopsilosis [24]", "result": 512, "unit": "µg/mL"}, {"measurement": "Activity", "setting": "Candida parapsilosis [25]", "result": "Active"}]}]}
